# Data published in ChEMBL document CHEMBL3352518, “Synthesis and biological evaluation of pyridinone analogues as novel potent HIV-1 NNRTIs” (Bioorg Med Chem, 2015).
# Experiments:
# [1] = molecular target: Human immunodeficiency virus type 1 reverse transcriptase (Human immunodeficiency virus 1, UniProt Q72547); experiment: Inhibition of HIV-1 recombinant reverse transcriptase after 1 hr by streptavidinalkaline phosphatase reporter system
# Procedure, shortened: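 Highly purified recombinant HIV-1 RT with a poly(rA)/oligo(dT)15 homopolymer template. SA-ALP was added, then PNPP (1 mg/mL, pH 9.5) for 30 min at 37 °C, stopped with NaOH. IC50 is the mean of three experiments.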
# [2] = tested on: Human immunodeficiency virus 1; experiment: Antiviral activity against wild-type HIV-1 SF33 infected in human TZM-bl cells after 7 days by ELISA; type: functional, organism-based; details: Human immunodeficiency virus 1, SF33, TZM-bl, 168 h
# Procedure, shortened: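 TZM-bl cells (4 × 10⁴/well) were infected with 200 TCID₅₀ of HIV-1 SF33 for 2 h at 37 °C. Serially diluted compounds were then added and incubation continued 7 days at 37 °C. p24 was measured by ELISA.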
# [3] = Cytotoxicity against human TZM-bl cells after 3 days by XTT assay; type: cell-based
# [4] = Selectivity index, ratio of CC50 for human TZM-bl cells to EC50 for wild-type HIV-1 SF33; type: toxicity, cell-based; details: read-out: Ratio CC50/EC50
# Procedure, shortened: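 SI is calculated as CC50 in TZM-bl cells divided by EC50 against HIV-1 SF33 infection.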
SMILES,IC50 [1] [µM],EC50 [2] [µM],CC50 at 72 h [3] [µM],selectivity ratio [4]
Cc1ccc(Sc2cc(CCc3ccccc3)[nH]c(=O)c2I)cc1,12,,,
O=c1[nH]c(CCc2ccccc2)cc(NC2CCCCC2)c1I,15.2,,,
CC1CCCCC1Nc1cc(CCc2ccccc2)[nH]c(=O)c1I (stereo unspecified),0.42,2.71,50.2,18.5
O=c1[nH]c(CCc2ccccc2)cc(NC2CCCC2)c1I,24,,,
O=c1[nH]c(CCc2ccccc2)cc(Nc2ccccc2)c1I,8.14,,,
O=c1[nH]c(CCc2ccccc2)cc(Sc2ccccc2)c1I,20.3,,,
O=c1[nH]c(CCc2ccccc2)cc(Oc2ccccc2)c1I,0.29,0.15,181,1200
CC(C)c1c(Oc2ccccc2)cc(CCc2ccccc2)[nH]c1=O,0.089,0.0563,195,3470
Cc1ccc(Sc2cc(CCc3ccccc3)[nH]c(=O)c2Br)cc1,16.9,,,
O=c1[nH]c(CCc2ccccc2)cc(NC2CCCCC2)c1Br,40.3,,,
CC1CCCCC1Nc1cc(CCc2ccccc2)[nH]c(=O)c1Br (stereo unspecified),0.68,13.7,131,9.6
O=c1[nH]c(CCc2ccccc2)cc(NC2CCCC2)c1Br,43.3,,,
O=c1[nH]c(CCc2ccccc2)cc(Nc2ccccc2)c1Br,11.3,,,
O=c1[nH]c(CCc2ccccc2)cc(Sc2ccccc2)c1Br,57.1,,,
CN(C)c1c(Sc2ccccc2)cc(CCc2ccccc2)[nH]c1=O,15.2,,,
CC(C)c1c(Sc2ccccc2)cc(CCc2ccccc2)[nH]c1=O,0.093,0.136,136,998
